In ChEMBL document CHEMBL1138178, “Identification of novel parasitic cysteine protease inhibitors by use of virtual screening. 2. The available chemical directory” (J Med Chem, 2006) one finds IC50 data, which are given here for three compounds.

One experiment relates to Vero. Description: Cytotoxicity against Vero cells up to 50 uM. Type of experiment: functional, cell-based, Chlorocebus sabaeus. Put shortly: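 VERO monkey kidney fibroblast cells tested simultaneously with antileishmanial screen; cytotoxicity read by neutral red assay; IC50 computed from growth inhibition curve.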
Another experiment deals with Leishmania donovani. Briefly: Antileishmanial activity against Leishmania donovani promastigotes. It is filed as functional, organism-based. To be noted: Leishmania donovani; read-out: IC50.
A further experiment relates to Plasmodium falciparum. Briefly: Antimalarial activity against Plasmodium falciparum W2 up to 20 uM. Type of experiment: functional, organism-based. Put shortly: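 Sorbitol-synchronized chloroquine-resistant W2 P. falciparum at 1% parasitemia, 2% hematocrit, RPMI-1640 with 10% human serum, 3% O2/6% CO2/91% N2; compounds from DMSO (max 0.1%) for 48 h; fixed in 1% formaldehyde 48 h, stained with 1 nM YOYO-1 in 0.1% Triton X-100; parasitemia by flow cytometry; IC50 from percent control parasitemia versus concentration.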

As to `CCOC(=O)C1CCN(S(=O)(=O)c2ccc(CNC(=O)c3ccccc3)s2)CC1`, the IC50 – broadly, the concentration that gives 50% inhibition – in the experiment on Vero was “Non-toxic”; in the experiment on Leishmania donovani it was 50.4 µM; in the experiment with Plasmodium falciparum, “Not Active”.

Regarding `COc1ccc(-c2ccnc(SCC(=O)NCCSCc3ccco3)n2)cc1`, the IC50 entry was “Non-toxic” with Vero, 79.4 µM in the experiment on Leishmania donovani and “Not Active” in the experiment with Plasmodium falciparum.

Consider `O=S(=O)(NCCSCc1ccco1)c1cc(S(=O)(=O)c2ccccc2)cs1`, for which the half-inhibitory concentration (IC50) entry with Vero is “Non-toxic”; in the experiment on Leishmania donovani, 54.1 µM; in the experiment with Plasmodium falciparum, “Not Active”.
